Test results from ChEMBL document CHEMBL3352559, “Synthesis and pharmacological investigation of aralkyl diamine derivatives as potential triple reuptake inhibitors” (Eur J Med Chem, 2014).

Tests used:
[1] = molecular target: Sodium-dependent dopamine transporter (Homo sapiens, UniProt Q01959); experiment: Displacement of [3H]BTCP from human DAT at 10 uM relative to control
Procedure, shortened: (§1)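 Outsourced CNS panel of 55 receptor binding assays run by Cerep. Compound tested at 10 μM, the default primary-binding concentration, with inhibition expressed relative to control. Inhibition above 50% taken as a significant effect.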

Salmonella typhimurium [2] = experiment: Mutagenic activity in Salmonella typhimurium TA98 assessed as number of reversion mutation at 3 ug/plate; assay type: toxicity, organism-based; settings: salmonella enterica subsp. enterica serovar typhimurium
Procedure, shortened: (§2)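 Ames reversion test in Salmonella typhimurium TA98 and TA100, with and without rat liver S9 metabolic activation. Compound was dissolved in DMSO and added at 3–5000 μg/plate. Each dose, vehicle and positive control was plated in triplicate, and revertant colonies were counted.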

Salmonella typhimurium [3] = experiment: Mutagenic activity in Salmonella typhimurium TA98 assessed as number of reversion mutation at 10 ug/plate; assay type: toxicity, organism-based; settings: salmonella enterica subsp. enterica serovar typhimurium; procedure, shortened: as §2
Salmonella typhimurium [4] = experiment: Mutagenic activity in Salmonella typhimurium TA100 assessed as number of reversion mutation at 30 ug/plate; assay type: toxicity, organism-based; settings: salmonella enterica subsp. enterica serovar typhimurium; procedure, shortened: as §2
Salmonella typhimurium [5] = experiment: Mutagenic activity in Salmonella typhimurium TA100 assessed as number of reversion mutation at 1000 ug/plate; assay type: toxicity, organism-based; settings: salmonella enterica subsp. enterica serovar typhimurium; procedure, shortened: as §2
Salmonella typhimurium [6] = experiment: Mutagenic activity in Salmonella typhimurium TA100 assessed as number of reversion mutation at 5000 ug/plate; assay type: toxicity, organism-based; settings: salmonella enterica subsp. enterica serovar typhimurium; procedure, shortened: as §2
Rattus norvegicus [7] = experiment: Antidepressant activity in rat assessed as reduction in immobility time at 5 mg/kg, po by forced swimming test relative to control; assay type: functional
Procedure, shortened: (§3)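 Male rats dosed orally at 5, 10 or 20 mg/kg alongside vehicle and venlafaxine 30 mg/kg PO groups. 1 h post-dose, each rat placed in a glass cylinder (40 cm × 18 cm) holding 15 cm of 25 ± 1 °C water. Immobility time recorded over a 6 min trial; significant main effects followed by post hoc Fisher's test.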

Rattus norvegicus [8] = experiment: Antidepressant activity in rat assessed as reduction in immobility time at 10 mg/kg, po by forced swimming test relative to control; assay type: functional; procedure, shortened: as §3
Rattus norvegicus [9] = experiment: Antidepressant activity in rat assessed as reduction in immobility time at 20 mg/kg, po by forced swimming test relative to control; assay type: functional; procedure, shortened: as §3
[10] = Acute toxicity in KM mouse assessed as survival at 450 mg/kg, po up to 14 days (reference value: 100%); assay type: organism-based; design: dose 450 mg/kg, route oral; settings: in vivo
[11] = Acute toxicity in KM mouse assessed as survival at 300 mg/kg, po up to 14 days (reference value: 100%); assay type: organism-based; design: dose 300 mg/kg, route oral; settings: in vivo
[12] = Mean residence time in Sprague-Dawley rat at 2 mg/kg, po; assay type: ADME, organism-based; design: dose 2 mg/kg, route oral; settings: in vivo
[13] = Apparent volume of distribution during terminal phase in Sprague-Dawley rat at 2 mg/kg, po; assay type: ADME, organism-based; design: dose 2 mg/kg, route oral; settings: in vivo, read-out: Vz/F
Procedure, shortened: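 Male SD rats, fasted overnight until 6 h post-dose. PO group received single 2 mg/kg with heparinized blood sampled at 5, 15, 30 min, 1, 2, 4, 8, 24 h. IV group received single 0.5 mg/kg via femoral vein with sampling at 5, 15, 30 min, 1, 2, 4 h. Plasma stored at -40 °C, quantified by LC/MS/MS; 24 rats per group.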

[14] = Oral bioavailability in Sprague-Dawley rat at 2 mg/kg; assay type: ADME, organism-based; settings: in vivo
[15] = Drug uptake in Sprague-Dawley rat plasma at 0.5 mg/kg iv after 0.08 hrs; assay type: ADME, organism-based; design: dose 0.5 mg/kg, route intravenous
Procedure, shortened: (§4)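 Male SD rats, fasted overnight until 6 h post-dose; single 0.5 mg/kg femoral-vein injection; blood drawn into heparin at 5, 15, 30 min, 1, 2 and 4 h; plasma stored at -40 °C; drug levels by LC/MS/MS; noncompartmental parameters.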

[16] = Drug uptake in Sprague-Dawley rat plasma at 0.5 mg/kg iv after 0.25 hrs; assay type: ADME, organism-based; design: dose 0.5 mg/kg, route intravenous; procedure, shortened: as §4
[17] = Ratio of drug level in Sprague-Dawley rat brain to plasma at 0.5 mg/kg iv after 0.50 hrs; assay type: ADME, organism-based; design: dose 0.5 mg/kg, route intravenous; settings: read-out: BPR
[18] = Ratio of drug level in Sprague-Dawley rat brain to plasma at 0.5 mg/kg iv after 4 hrs; assay type: ADME, organism-based; design: dose 0.5 mg/kg, route intravenous; settings: read-out: BPR
[19] = molecular target: Adenosine receptor A3 (Homo sapiens) (UniProt P0DMS8); experiment: Displacement of [3H]ABMECA from human adenosine A3 receptor at 10 uM relative to control; procedure, shortened: as §1
[20] = molecular target: Beta-1 adrenergic receptor (Homo sapiens) (UniProt P08588); experiment: Displacement of [3H]CGP-12177 from human beta1-adrenergic receptor at 10 uM relative to control; procedure, shortened: as §1
[21] = molecular target: Cannabinoid receptor 1 (Homo sapiens) (UniProt P21554); experiment: Displacement of [3H]-CP55940 from human CB1 receptor at 10 uM relative to control; procedure, shortened: as §1
Homo sapiens [22] = species: Homo sapiens; experiment: Displacement of [3H]GABA from GABA receptor (unknown origin) at 10 uM relative to control; procedure, shortened: as §1
[23] = molecular target: Muscarinic acetylcholine receptor M2 (Homo sapiens) (UniProt P08172); experiment: Displacement of [3H]AF-DX 384 from human muscarinic M2 receptor at 10 uM relative to control; procedure, shortened: as §1
[24] = molecular target: Delta-type opioid receptor (Homo sapiens) (UniProt P41143); experiment: Displacement of [3H] DADLE from human delta opioid receptor at 10 uM relative to control; procedure, shortened: as §1
[25] = molecular target: Kappa-type opioid receptor (Homo sapiens) (UniProt P41145); experiment: Displacement of [3H]U69593 from human kappa opioid receptor at 10 uM relative to control
Procedure, shortened: (§5)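 Outsourced CNS receptor panel (55 binding assays); compound tested at 10 μM in primary radioligand binding; specific binding inhibition expressed relative to control, with >50% inhibition taken as a significant effect.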

[26] = molecular target: Mu-type opioid receptor (Homo sapiens) (UniProt P35372); experiment: Displacement of […] from human mu opioid receptor at 10 uM relative to control; procedure, shortened: as §1
[27] = molecular target: Nociceptin receptor (Homo sapiens) (UniProt P41146); experiment: Displacement of [3H] nociceptin from human ORL1 receptor at 10 uM relative to control; procedure, shortened: as §1
[28] = molecular target: Prostaglandin E2 receptor EP4 subtype (Homo sapiens) (UniProt P35408); experiment: Displacement of [3H]PGE2 from human EP4 receptor at 10 uM relative to control; procedure, shortened: as §1
[29] = molecular target: 5-hydroxytryptamine receptor 7 (Homo sapiens) (UniProt P34969); experiment: Displacement of [3H]LSD from human 5-HT7 receptor at 10 uM relative to control; procedure, shortened: as §1
[30] = molecular target: Vasopressin V1a receptor (Homo sapiens) (UniProt P37288); experiment: Displacement of [3H]AVP from human V1a receptor at 10 uM relative to control; procedure, shortened: as §1
[31] = molecular target: 5-hydroxytryptamine receptor 3A (Homo sapiens) (UniProt P46098); experiment: Inhibition of human 5HT3 at 10 uM by […] binding assay relative to control; procedure, shortened: as §5
Homo sapiens [32] = species: Homo sapiens; experiment: Inhibition of Kv channel (unknown origin) at 10 uM by [125I]alpha-dendrotoxin binding assay relative to control
Procedure, shortened: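 Radioligand binding was run at a contract laboratory as part of a 55-target CNS receptor panel. Test concentration was 10 μM. Inhibition of specific binding was expressed relative to control, and inhibition greater than 50% was taken as significant.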

[33] = molecular target: Sodium-dependent noradrenaline transporter (Homo sapiens, UniProt P23975); settings: 10 uM
[34] = Drug uptake in Sprague-Dawley rat brain at 0.5 mg/kg ip after 1 hrs

Chain of Cannabinoid receptor 1 (Homo sapiens) (P21554 whole entry): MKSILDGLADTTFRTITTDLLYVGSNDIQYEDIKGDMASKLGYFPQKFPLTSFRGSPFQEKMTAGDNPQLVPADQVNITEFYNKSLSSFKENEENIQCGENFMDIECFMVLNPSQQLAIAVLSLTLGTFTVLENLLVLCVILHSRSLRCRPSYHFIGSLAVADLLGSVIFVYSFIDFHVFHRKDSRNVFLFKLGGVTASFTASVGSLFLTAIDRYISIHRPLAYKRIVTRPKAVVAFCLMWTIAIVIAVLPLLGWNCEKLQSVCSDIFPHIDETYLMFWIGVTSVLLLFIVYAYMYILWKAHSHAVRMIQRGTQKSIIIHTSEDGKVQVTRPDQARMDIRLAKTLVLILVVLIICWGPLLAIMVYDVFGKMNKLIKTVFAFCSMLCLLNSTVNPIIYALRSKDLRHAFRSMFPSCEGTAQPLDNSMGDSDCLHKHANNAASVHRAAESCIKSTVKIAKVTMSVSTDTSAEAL
Chain of Adenosine receptor A3 (Homo sapiens) (P0DMS8 whole entry): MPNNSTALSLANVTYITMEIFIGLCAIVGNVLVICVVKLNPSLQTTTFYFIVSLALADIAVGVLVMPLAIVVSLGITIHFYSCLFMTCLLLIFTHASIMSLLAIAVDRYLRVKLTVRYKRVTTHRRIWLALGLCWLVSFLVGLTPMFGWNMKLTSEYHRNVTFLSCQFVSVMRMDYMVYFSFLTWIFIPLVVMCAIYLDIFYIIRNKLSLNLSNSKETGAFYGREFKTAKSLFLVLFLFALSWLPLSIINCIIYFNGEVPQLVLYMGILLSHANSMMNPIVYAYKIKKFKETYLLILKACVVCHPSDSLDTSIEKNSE
Chain of Delta-type opioid receptor (Homo sapiens) (P41143 whole entry): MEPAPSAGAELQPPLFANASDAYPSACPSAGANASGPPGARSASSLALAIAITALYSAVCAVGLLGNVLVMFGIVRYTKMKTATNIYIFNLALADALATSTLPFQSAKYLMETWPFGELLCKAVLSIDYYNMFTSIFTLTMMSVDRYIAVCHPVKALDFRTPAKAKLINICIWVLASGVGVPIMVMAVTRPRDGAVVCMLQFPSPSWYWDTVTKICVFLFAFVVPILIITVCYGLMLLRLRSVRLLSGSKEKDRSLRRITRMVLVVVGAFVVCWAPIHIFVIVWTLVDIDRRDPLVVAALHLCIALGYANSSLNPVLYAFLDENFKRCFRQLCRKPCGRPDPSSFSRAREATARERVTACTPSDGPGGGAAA
Chain of Kappa-type opioid receptor (Homo sapiens) (P41145 whole entry): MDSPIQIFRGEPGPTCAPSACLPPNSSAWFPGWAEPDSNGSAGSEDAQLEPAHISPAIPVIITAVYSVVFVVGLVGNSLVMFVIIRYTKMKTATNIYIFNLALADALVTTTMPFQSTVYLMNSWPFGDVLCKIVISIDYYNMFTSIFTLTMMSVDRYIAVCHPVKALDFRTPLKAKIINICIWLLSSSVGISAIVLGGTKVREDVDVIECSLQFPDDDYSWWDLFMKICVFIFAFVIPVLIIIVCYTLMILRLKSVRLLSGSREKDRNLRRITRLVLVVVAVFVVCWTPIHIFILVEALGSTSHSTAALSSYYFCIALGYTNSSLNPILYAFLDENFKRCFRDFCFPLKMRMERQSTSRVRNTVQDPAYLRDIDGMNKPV
Chain of Nociceptin receptor (Homo sapiens) (P41146 whole entry): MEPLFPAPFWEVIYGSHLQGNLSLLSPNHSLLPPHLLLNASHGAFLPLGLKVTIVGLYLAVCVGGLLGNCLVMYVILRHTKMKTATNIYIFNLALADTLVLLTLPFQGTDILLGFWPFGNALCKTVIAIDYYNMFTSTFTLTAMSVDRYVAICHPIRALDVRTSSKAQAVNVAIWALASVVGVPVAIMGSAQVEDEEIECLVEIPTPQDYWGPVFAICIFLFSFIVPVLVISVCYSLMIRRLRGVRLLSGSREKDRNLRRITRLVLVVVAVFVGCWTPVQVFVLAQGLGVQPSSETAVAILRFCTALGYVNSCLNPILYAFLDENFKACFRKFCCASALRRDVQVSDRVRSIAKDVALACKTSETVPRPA
Chain of Sodium-dependent noradrenaline transporter (P23975 whole entry): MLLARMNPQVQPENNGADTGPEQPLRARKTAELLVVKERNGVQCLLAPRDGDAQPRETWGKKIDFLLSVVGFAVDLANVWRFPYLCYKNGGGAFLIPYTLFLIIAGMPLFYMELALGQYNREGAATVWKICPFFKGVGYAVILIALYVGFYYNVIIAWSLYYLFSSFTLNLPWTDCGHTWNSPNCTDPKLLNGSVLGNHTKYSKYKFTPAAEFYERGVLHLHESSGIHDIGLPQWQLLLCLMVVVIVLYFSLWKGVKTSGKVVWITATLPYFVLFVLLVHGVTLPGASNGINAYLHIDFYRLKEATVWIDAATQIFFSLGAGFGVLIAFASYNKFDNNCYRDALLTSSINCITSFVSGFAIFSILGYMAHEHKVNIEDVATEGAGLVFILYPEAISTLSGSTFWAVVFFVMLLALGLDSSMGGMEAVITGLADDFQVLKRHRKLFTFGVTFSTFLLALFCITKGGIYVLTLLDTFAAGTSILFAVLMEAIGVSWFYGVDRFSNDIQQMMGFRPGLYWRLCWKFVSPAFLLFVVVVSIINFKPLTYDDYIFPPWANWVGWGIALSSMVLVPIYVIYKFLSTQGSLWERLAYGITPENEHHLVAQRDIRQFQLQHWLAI
Chain of Vasopressin V1a receptor (Homo sapiens) (P37288 whole entry, looked up): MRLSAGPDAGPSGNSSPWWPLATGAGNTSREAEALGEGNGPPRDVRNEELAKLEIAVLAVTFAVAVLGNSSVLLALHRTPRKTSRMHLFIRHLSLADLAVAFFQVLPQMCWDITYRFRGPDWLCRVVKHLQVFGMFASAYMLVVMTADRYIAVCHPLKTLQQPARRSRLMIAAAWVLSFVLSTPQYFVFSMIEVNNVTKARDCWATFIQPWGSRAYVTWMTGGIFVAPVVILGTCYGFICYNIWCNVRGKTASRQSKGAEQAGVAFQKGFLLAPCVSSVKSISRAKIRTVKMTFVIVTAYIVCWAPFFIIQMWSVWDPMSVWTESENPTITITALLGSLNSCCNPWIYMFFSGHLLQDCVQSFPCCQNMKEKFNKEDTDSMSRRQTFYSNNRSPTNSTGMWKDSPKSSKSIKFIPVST
Chain of 5-hydroxytryptamine receptor 3A (Homo sapiens) (P46098 whole entry): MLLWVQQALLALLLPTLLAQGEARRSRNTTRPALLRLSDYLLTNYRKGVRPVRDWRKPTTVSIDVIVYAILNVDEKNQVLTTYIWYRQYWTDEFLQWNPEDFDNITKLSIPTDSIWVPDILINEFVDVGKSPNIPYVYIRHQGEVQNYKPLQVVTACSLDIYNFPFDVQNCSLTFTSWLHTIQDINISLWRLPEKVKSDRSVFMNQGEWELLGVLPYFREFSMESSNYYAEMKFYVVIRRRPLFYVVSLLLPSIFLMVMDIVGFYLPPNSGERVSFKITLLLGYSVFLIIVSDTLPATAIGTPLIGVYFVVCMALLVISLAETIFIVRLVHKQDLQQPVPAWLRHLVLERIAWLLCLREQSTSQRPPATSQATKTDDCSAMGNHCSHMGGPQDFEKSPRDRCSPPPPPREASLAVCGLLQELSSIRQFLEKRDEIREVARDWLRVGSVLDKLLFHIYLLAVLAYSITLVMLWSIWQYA
Chain of 5-hydroxytryptamine receptor 7 (Homo sapiens) (P34969 whole entry): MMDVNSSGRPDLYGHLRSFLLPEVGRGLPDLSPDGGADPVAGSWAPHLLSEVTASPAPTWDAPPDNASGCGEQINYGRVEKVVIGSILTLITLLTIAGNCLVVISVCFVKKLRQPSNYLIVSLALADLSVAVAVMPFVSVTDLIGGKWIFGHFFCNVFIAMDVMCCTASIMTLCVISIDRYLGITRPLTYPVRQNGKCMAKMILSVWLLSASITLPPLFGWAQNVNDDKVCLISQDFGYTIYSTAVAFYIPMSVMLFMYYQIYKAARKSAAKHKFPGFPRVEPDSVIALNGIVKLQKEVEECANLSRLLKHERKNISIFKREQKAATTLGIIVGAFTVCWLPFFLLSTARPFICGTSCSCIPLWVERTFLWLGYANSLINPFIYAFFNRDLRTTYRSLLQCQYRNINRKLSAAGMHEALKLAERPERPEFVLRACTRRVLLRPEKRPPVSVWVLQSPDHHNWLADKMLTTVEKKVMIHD
Chain of Sodium-dependent dopamine transporter (Q01959 whole entry): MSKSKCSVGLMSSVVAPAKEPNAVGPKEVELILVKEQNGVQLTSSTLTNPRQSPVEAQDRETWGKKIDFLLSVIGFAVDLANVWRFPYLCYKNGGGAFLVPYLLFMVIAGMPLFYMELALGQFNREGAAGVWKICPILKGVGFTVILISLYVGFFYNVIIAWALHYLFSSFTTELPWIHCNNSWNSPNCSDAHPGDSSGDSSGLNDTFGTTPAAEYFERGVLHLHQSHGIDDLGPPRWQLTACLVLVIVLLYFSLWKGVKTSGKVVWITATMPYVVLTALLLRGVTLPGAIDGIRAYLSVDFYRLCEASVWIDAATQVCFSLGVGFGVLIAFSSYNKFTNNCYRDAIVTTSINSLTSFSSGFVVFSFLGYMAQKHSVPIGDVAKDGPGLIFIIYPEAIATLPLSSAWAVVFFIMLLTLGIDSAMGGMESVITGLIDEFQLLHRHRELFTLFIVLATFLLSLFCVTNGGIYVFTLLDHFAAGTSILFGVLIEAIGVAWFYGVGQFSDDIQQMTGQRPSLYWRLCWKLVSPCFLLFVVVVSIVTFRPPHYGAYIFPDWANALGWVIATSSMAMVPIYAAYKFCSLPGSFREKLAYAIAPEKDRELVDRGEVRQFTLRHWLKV
Chain of Mu-type opioid receptor (Homo sapiens) (P35372 whole entry): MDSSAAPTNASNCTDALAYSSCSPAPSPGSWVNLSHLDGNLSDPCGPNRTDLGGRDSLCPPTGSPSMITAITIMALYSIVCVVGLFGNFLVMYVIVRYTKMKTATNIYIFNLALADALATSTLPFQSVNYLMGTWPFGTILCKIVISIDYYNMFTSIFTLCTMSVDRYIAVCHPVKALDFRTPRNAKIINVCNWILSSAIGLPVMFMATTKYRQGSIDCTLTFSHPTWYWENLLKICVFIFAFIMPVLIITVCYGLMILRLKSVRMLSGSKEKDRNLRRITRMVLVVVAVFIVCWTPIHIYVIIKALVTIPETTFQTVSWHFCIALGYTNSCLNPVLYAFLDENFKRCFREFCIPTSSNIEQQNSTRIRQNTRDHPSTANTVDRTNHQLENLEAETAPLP

## CN(C)CCC(c1ccc(Cl)c(Cl)c1)N1CCOCC1 (centres undefined)
[1]
  inhibition: 93.6%
Salmonella typhimurium [2]
  Activity: 33
Salmonella typhimurium [3]
  Activity: 32
Salmonella typhimurium [4]
  Activity: 75
Salmonella typhimurium [5]
  Activity: 87
Salmonella typhimurium [6]
  Activity: 77
Rattus norvegicus [7]
  inhibition in vivo at 5 mg/kg: 31%
Rattus norvegicus [8]
  inhibition in vivo at 10 mg/kg: 47%
Rattus norvegicus [9]
  inhibition in vivo at 20 mg/kg: 66%
[10]
  survival at 336 h: 100%
[11]
  survival at 336 h: 100%
[12]
  MRT: 3.05 h
[13]
  Vd/F: 164 L/kg
[14]
  bioavailability: 19.4%
[15]
  concentration at 0.08 h: 48.5 ng/mL
[16]
  concentration at 0.25 h: 42 ng/mL
[17]
  Kp at 0.5 h: 12.3
[18]
  Kp at 4 h: 11.4
[19]
  inhibition: 2.6%
[20]
  inhibition: 11%
[21]
  inhibition: -6.2%
Homo sapiens [22]
  inhibition: 9.8%
[23]
  inhibition: 17.7%
[24]
  inhibition: -1.1%
[25]
  inhibition: 11.2%
[26]
  inhibition: 39.7%
[27]
  inhibition: 0.9%
[28]
  inhibition: -1.2%
[29]
  inhibition: 8.9%
[30]
  inhibition: 3.3%
[31]
  inhibition: -5.2%
Homo sapiens [32]
  inhibition: -3.6%
[33]
  inhibition: 96.7%
[34]
  concentration at 1 h: 425 ng/mL
